High-throughput results: PubChem BioAssay, several laboratories
KCNK9 block – inhibitors of human KCNK9 two-pore domain potassium channel. HEK293 KCNK9, FluxOR thallium flux fluorescence; hits give low values. Q9NPC2. B-score at 10 µM. 310,000 tested, 1.2% active;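 active = ratio B-score over 3 SD below the library mean, with starting fluorescence within 5 SD of its mean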;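 also: negative B-score means less thallium flux so channel inhibition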
KCNQ1 inh – blocks the human KCNQ1 potassium channel | B-score at 10 µM | AID 2642 | 310,000 tested, 1.3% active | CHO-K1 KCNQ1, FluxOR thallium flux fluorescence; hits give high values | P51787;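 active = compounds whose thallium flux B-score, printed positive for inhibition, exceeds three library SD while starting fluorescence stays within three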;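 also: channel opened by potassium depolarization with thallium stimulus after 20 min compound exposure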
hERG rescue – compounds protecting human hERG from proarrhythmic drug block | Q12809 | 310,000 tested, 0.51% active | AID 1511 | activation (rescue from dofetilide block), less the hit threshold, % at 10 µM | CHO-hERG, FluxOR thallium flux, dofetilide IC70 present;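 active = activation above the mean of controls blocked by dofetilide plus 5 SD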;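 also: thallium influx through hERG after potassium depolarization seen as dye fluorescence rise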
KCNQ1 act – potentiates or activates the human KCNQ1 potassium channel. P51787. CHO-K1 KCNQ1, thallium flux FluxOR fluorescence; hits give high values. 310,000 tested, 0.35% active. B-score at 10 µM;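 active = fluorescence ratio B-score, a plate-corrected score, at least three library SD, with initial intensity B-score within 5 SD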
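Medium – assay buffer, equal DMSO in all wells · Material – CHO-K1 cell line with stable KCNQ1 potassium channel expression · Signal – kinetic FluxOR thallium fluorescence, 10-s 1-Hz baseline, 110-s post-stimulus read · Compound – single concentration per compound, DMSO matched to controls · Schedule – 37 °C overnight plating, 90-min dark dye load, 20-min compound pretreatment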
KCNK3 inh – human KCNK3 channel inhibition, primary screen | O14649 | AID 602410 | B-score at 10 µM | 340,000 tested, 0.84% active | CHO-KCNK3 thallium flux, FluxOR fluorescence; hits give low values;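 active = B-score under library mean minus 4 SD, starting fluorescence ratio at most library mean plus 5 SD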;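 also: more negative B-score means stronger inhibition of thallium flux through KCNK3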
Target sequence (O14649 whole entry, looked up): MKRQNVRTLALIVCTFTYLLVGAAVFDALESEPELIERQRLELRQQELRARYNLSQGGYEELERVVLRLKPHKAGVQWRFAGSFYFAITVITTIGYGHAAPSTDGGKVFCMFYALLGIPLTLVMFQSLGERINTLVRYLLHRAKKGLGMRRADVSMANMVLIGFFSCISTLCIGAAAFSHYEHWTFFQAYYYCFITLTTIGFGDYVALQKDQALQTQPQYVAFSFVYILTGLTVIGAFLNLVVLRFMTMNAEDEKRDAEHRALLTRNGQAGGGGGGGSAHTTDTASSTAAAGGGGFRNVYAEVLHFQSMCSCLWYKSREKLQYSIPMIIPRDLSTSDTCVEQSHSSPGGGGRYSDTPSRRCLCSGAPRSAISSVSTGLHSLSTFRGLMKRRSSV
PHOSPHO1 inh – blocks human PHOSPHO1 phosphatase activity; Q8TCT1; 290,000 tested, 1.1% active; recombinant PHOSPHO1, absorbance phosphatase assay; inhibition, % at 13.3 µM; AID 1565; in the data active = inhibition above about 60%
Target sequence (Q8TCT1 whole entry, looked up): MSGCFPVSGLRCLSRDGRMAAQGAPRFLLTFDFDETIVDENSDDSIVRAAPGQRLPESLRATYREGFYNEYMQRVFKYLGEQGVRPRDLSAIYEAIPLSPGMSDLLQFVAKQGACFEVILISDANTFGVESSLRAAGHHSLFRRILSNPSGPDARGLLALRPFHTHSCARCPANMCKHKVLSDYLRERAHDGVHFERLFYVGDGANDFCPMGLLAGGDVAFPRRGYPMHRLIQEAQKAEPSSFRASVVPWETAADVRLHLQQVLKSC
KCNK9 inh conf – human KCNK9 inhibitor confirmation; AID 492992; inhibition, % at 10 µM; HEK293 KCNK9 cells, FluxOR thallium flux fluorescence; shares compounds with KCNK9 block; 4,900 tested, 43% active;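 active = thallium signal inhibited by more than 5 SD of the compound-free buffer control wells, on both duplicate plates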
Kir21 sel – mouse Kir2.1 off-target activity of KCNK9 modulators; shares compounds with KCNK9 block; Kir2.1 cells, FluxOR thallium flux fluorescence; inhibition, % at 10 µM; 4,900 tested, 4% active; AID 492993;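 active = thallium signal drop more than 5 SD beyond the mean of the no-compound control wells, seen in both duplicate plates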;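 also: signal is fluorescence rise after thallium addition divided by baseline fluorescence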
KCNK9 uninduced – second counter-screen for KCNK9 modulators: effect in non-induced cells. shares compounds with KCNK9 block. non-induced KCNK9-HEK293, FluxOR thallium flux. inhibition, % at 10 µM. 4,900 tested, 40% active. AID 492997;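 active = thallium signal drop beyond 5 SD of the untreated control mean, on both duplicate plates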
Numbers stand for hits; – = inactive; · = no result given; ! = not active in a repeat. Rows were chosen to be rich in hits. Some 4% of all compounds tested hit in one or more screens of this group.

SMILES | KCNK9 block | KCNQ1 inh | hERG rescue | KCNQ1 act | KCNK3 inh | PHOSPHO1 inh | KCNK9 inh conf | Kir21 sel | KCNK9 uninduced
CCCCN(CC(O)COc1cccc(C)c1)CC(O)COc1cccc(C)c1 (configuration not stated) | – | – | – | – | – | – | – | – | 42%
Cc1nc2scc(-c3cccs3)c2c(=O)[nH]1 | – | – | – | – | – | – | · | · | ·
Cc1ccccc1CN1CCN(Cc2ccccc2C(F)(F)F)CC1 | – | – | – | – | – | – | – | – | –
c1ccc(Cc2noc(CN3CCN(C4CCc5ccccc5C4)CC3)n2)cc1 (configuration not stated) | – | – | – | – | – | – | – | – | –
O=C1COc2ccc(C(=O)CSc3nc4ccccc4c(=O)n3-c3ccc(Cl)c(Cl)c3)cc2N1 | – | – | – | – | – | – | · | · | ·
Cc1cc(C)nc(SCc2nnc(SCc3ccccc3Cl)o2)n1 | -8.5 | – | – | – | – | – | 47% | – | –
COc1ccc(OC)c(NC(=O)CSCc2cnn(-c3ccccc3)c2-n2cccc2)c1 | – | – | – | – | – | – | – | – | 29.0%
O=C(CSc1ncc(C(F)(F)F)cc1Cl)N1CCN(S(=O)(=O)c2ccc3ccccc3c2)CC1 | – | – | – | – | – | – | – | – | –
Cc1cc(/C=C/C(=O)O)c(C)n1-c1ccc(Cl)cc1 | – | – | – | – | – | – | · | · | ·
Cc1c(C(=O)Oc2cccc3cccnc23)cccc1[N+](=O)[O-] | – | – | – | – | – | – | · | · | ·
CCOc1ccc(Cc2c(Cl)nc(SC)nc2OC)cc1 | – | – | – | – | – | – | – | – | 26%
CC(C)=CC(=O)O[C@@H]1Cc2c(ccc3ccc(=O)oc23)OC1(C)C | · | · | · | · | – | · | · | · | ·
Cc1ccc(N(Cc2cc3cccc(C)c3[nH]c2=O)S(=O)(=O)c2ccccc2)c(C)c1 | – | – | – | – | – | – | – | – | –
O=C(CN1CCN(Cc2cccc3ccccc23)CC1)NCCc1ccccc1 | – | – | – | – | – | – | · | · | ·
O=C(OCC(=O)N1CCN(c2ccccc2)CC1)c1ccccc1NCCO | – | – | – | – | – | · | · | · | ·
Clc1ccc(COn2c(-c3ccc(Cl)cc3)nc3ccccc32)cc1 | -16 | – | – | – | -11 | – | 80% | – | 36%
Nc1nnc(SCc2c(F)cccc2Cl)s1 | – | – | – | – | – | – | · | · | ·
O=C(O)c1ccc(N/N=C/c2ccc(-c3ccc(Cl)cc3Cl)o2)cc1 | – | – | – | – | – | – | – | – | –
Cc1nc2c(-c3ccc(F)cc3)cnn2c2c1CCC2 | – | – | – | – | – | – | · | · | ·
CCCCC(CC)C(=O)Nc1cccc(SC)c1 (configuration not stated) | -9.4 | – | – | – | – | – | 30% | – | –
Cc1c(C(=O)O)cccc1-c1ccc(/C=N/Nc2ccc(Br)cc2)o1 | – | – | – | – | – | – | – | – | –
COc1ccccc1NC(=S)NC(=O)c1c(-c2ccccc2Cl)noc1C | – | – | – | – | – | – | – | – | –
CCn1c(C)[n+](Cc2ccccc2)c2ccc(Cl)cc21 | – | – | – | – | – | – | · | · | ·
COc1cccc(NC(=O)N(CCCN2CCOCC2)C(C)c2cc3cccc(OC)c3o2)c1 (configuration not stated) | -8.3 | – | – | – | – | – | 40% | – | 31%
Fc1ccc(CNc2nc(-c3cccnc3)nc3ccccc23)cc1 | – | – | – | – | – | – | · | · | ·
SMILES | KCNK9 block | KCNQ1 inh | hERG rescue | KCNQ1 act | KCNK3 inh | PHOSPHO1 inh | KCNK9 inh conf | Kir21 sel | KCNK9 uninduced
CCOc1cc(N2CCOCC2)c(OCC)cc1NC(=O)CN1CCC(Cc2ccccc2)CC1 | – | – | – | – | – | – | – | – | –
CCC(C)[C@H](NC(=O)N1CCC(Cc2ccccc2)CC1)C(=O)O (some centres not stated) | – | – | – | – | – | – | · | · | ·
C/C(=N\Nc1ccc([N+](=O)[O-])cc1[N+](=O)[O-])c1ccc(-n2nncc2C(C)(C)C)cc1 | – | – | – | – | – | – | · | · | ·
Cc1c(C(=O)N2CCc3ccccc32)oc2ccccc12 | – | – | – | – | – | – | · | · | ·
CC1(C)CC(=O)C2=C(C1)Nc1ccccc1S2 | – | – | – | – | – | – | · | · | ·
O=C(CNC(=O)c1ccccc1F)OC(C(=O)Nc1cc(C(F)(F)F)ccc1Cl)c1ccccc1 (configuration not stated) | -11 | – | – | – | – | – | – | – | 32%
Cc1ccc(S(=O)(=O)N2CCN(Cc3nnc(-c4c(-c5ccccc5)noc4C)o3)CC2)cc1 | · | · | · | · | – | · | · | · | ·
Cc1nc(NC(=O)c2ccccc2)sc1-c1csc(NCCc2ccccc2)n1 | -8.7 | – | – | – | – | 62 | 32% | – | –
O=C(CCc1c[nH]c2ccccc12)NCCc1ccc(O)cc1 | – | – | – | – | – | – | · | · | ·
CC1(c2ccccc2)CC(C)(C)N2C(=O)C(=O)c3cccc1c32 (configuration not stated) | – | – | – | – | – | – | – | – | –
O=C(NCc1nc2ccccc2[nH]1)C1=C[C@H](c2csc3ccccc23)C[C@H](OCc2ccc(CO)cc2)O1 | – | – | – | – | – | – | · | · | ·
CCC(C)n1c(SCc2ccc([N+](=O)[O-])cc2)nc2ccsc2c1=O (configuration not stated) | -13 | – | – | – | – | – | 69% | – | 44%
CC[C@@H](C)[C@H](CNC)NC[C@@H](Cc1cccc2ccccc12)NCCc1cccc(C(F)(F)F)c1 | -9 | 9 | – | – | – | – | 38% | 52% | 34%
CCn1c(-c2ccc(C(C)(C)C)cc2)n[nH]c1=S | – | – | – | – | – | – | · | · | ·
OCC1(Cc2ccccc2C(F)(F)F)CCN(Cc2ccccc2)CC1 | – | – | – | – | – | – | – | – | –
CC(C(=O)Nc1ccc(N(C)C)cc1)N1C(=O)c2ccccc2S1(=O)=O (configuration not stated) | – | – | – | – | – | · | · | · | ·
CCOC(=O)c1cc(NC(=O)COC)ccc1O | – | – | – | – | · | – | · | · | ·
CCCN1Cc2cccc(C(=O)NC(CC(=O)OCC)c3ccc(OC(C)C)cc3)c2C1=O (configuration not stated) | – | – | – | – | – | – | · | · | ·
COc1ccc(N(CC(=O)Nc2ccc(OC)cc2OC)S(=O)(=O)c2ccccc2)cc1 | – | – | – | – | – | – | · | · | ·
